# Measured values reported in ChEMBL document CHEMBL1122773 (1984).
# Test system: Staphylococcus aureus
# Assay: In vitro antibacterial activity for minimum inhibition concentration (MIC) required to inhibit growth of Staphylococcus aureus
# Assay type: functional
# Summary of the method: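 Broth microdilution in brain/heart infusion broth, inoculated with a standardized suspension to a final 10^5 viable cells/mL. Incubation 20 h at 37 °C. MIC read as the lowest concentration preventing visible growth.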
row,Structure (SMILES),MIC
1,CC[C@H]1CCN[C@@H](C(=O)N[C@@H]([C@H]2O[C@H](SC)[C@H](O)[C@@H](O)[C@H]2O)[C@H](C)Cl)C1,250 µg/mL
2,CCc1ccc(C(=O)NC(C(C)Cl)C2OC(SC)C(O)C(O)C2O)nc1 (stereo not drawn),62.5 µg/mL
3,CSC1OC(C(NC(=O)c2cc(C(C)(C)C)ccn2)C(C)Cl)C(O)C(O)C1O (stereo not drawn),> 100 µg/mL
4,CSC1OC(C(NC(=O)[C@@H]2CCN2)C(C)Cl)C(O)C(O)C1O (stereo partly drawn),25 µg/mL
5,CSC1OC(C(NC(=O)c2cccnc2)C(C)Cl)C(O)C(O)C1O (stereo not drawn),> 100 µg/mL
6,CSC1OC(C(NC(=O)[C@H]2CCCCN2C)C(C)Cl)C(O)C(O)C1O (stereo partly drawn),> 100 µg/mL
7,CCC[C@H]1CCN[C@@H](C(=O)NC(C(C)Cl)C2OC(SC)C(O)C(O)C2O)C1 (stereo partly drawn),> 25 µg/mL
8,CSC1OC(C(NC(=O)[C@H]2CC3CCN2CC3)C(C)Cl)C(O)C(O)C1O (stereo partly drawn),50 µg/mL
9,CCCCCC[C@H]1CCN[C@@H](C(=O)NC(C(C)Cl)C2OC(SC)C(O)C(O)C2O)C1 (stereo partly drawn),0.5 µg/mL
10,CCCCCC[C@@H]1CCN[C@H](C(=O)NC(C(C)Cl)C2OC(SC)C(O)C(O)C2O)C1 (stereo partly drawn),0.03 µg/mL
11,CCCC[C@@H]1CCN(CCO)[C@H](C(=O)NC(C(C)Cl)C2OC(SC)C(O)C(O)C2O)C1 (stereo partly drawn),0.16 µg/mL
12,CSC1OC(C(NC(=O)c2ccncc2)C(C)Cl)C(O)C(O)C1O (stereo not drawn),> 1000 µg/mL
13,CC[C@@H]1CC[C@H](C(=O)NC(C(C)Cl)C2OC(SC)C(O)C(O)C2O)NC1 (stereo partly drawn),2.5 µg/mL
14,CC[C@@H]1CCN(CCO)[C@H](C(=O)NC(C(C)Cl)C2OC(SC)C(O)C(O)C2O)C1 (stereo partly drawn),2.5 µg/mL
15,CSC1OC(C(NC(=O)[C@@H]2CC3CCN2CC3)C(C)Cl)C(O)C(O)C1O (stereo partly drawn),> 100 µg/mL
16,CCCCCCc1ccnc(C(=O)NC(C(C)Cl)C2OC(SC)C(O)C(O)C2O)c1 (stereo not drawn),50 µg/mL
17,CSC1OC(C(NC(=O)[C@@H]2CCCNC2)C(C)Cl)C(O)C(O)C1O (stereo partly drawn),> 80 µg/mL
18,CSC1OC(C(NC(=O)c2cccc(C)n2)C(C)Cl)C(O)C(O)C1O (stereo not drawn),> 25 µg/mL
19,CCCCCC[C@@H]1CCN(C)[C@H](C(=O)NC(C(C)Cl)C2OC(SC)C(O)C(O)C2O)C1 (stereo partly drawn),0.3 µg/mL
20,CCc1ccnc(C(=O)NC(C(C)Cl)C2OC(SC)C(O)C(O)C2O)c1 (stereo not drawn),1000 µg/mL
21,CCCc1ccnc(C(=O)NC(C(C)Cl)C2OC(SC)C(O)C(O)C2O)c1 (stereo not drawn),> 100 µg/mL

# The next lines start with the values.
row,MIC,Structure (SMILES)
1,> 25 µg/mL,CSC1OC(C(NC(=O)[C@H]2CCC[C@@H](C)N2)C(C)Cl)C(O)C(O)C1O (stereo partly drawn)
2,2 µg/mL,CC[C@H]1CC[C@@H](C(=O)NC(C(C)Cl)C2OC(SC)C(O)C(O)C2O)NC1 (stereo partly drawn)
3,> 25 µg/mL,CC[C@@H]1CCC[C@H](C(=O)NC(C(C)Cl)C2OC(SC)C(O)C(O)C2O)N1 (stereo partly drawn)
4,> 25 µg/mL,CSC1OC(C(NC(=O)[C@@H]2CCC[C@H](C)N2)C(C)Cl)C(O)C(O)C1O (stereo partly drawn)
5,> 160 µg/mL,CC[C@H]1CCN(CCO)[C@@H](C(=O)NC(C(C)Cl)C2OC(SC)C(O)C(O)C2O)C1 (stereo partly drawn)
6,> 10 µg/mL,CCCCCCCCc1ccnc(C(=O)NC(C(C)Cl)C2OC(SC)C(O)C(O)C2O)c1 (stereo not drawn)
7,> 80 µg/mL,CS[C@H]1O[C@H](C(NC(=O)C2CCNCC2)C(C)Cl)[C@H](O)[C@H](O)[C@H]1O (stereo partly drawn)
8,> 100 µg/mL,CSC1OC(C(NC(=O)c2ncccc2C)C(C)Cl)C(O)C(O)C1O (stereo not drawn)
9,0.5 µg/mL,CCC[C@@H]1CCN[C@H](C(=O)NC(C(C)Cl)C2OC(SC)C(O)C(O)C2O)C1 (stereo partly drawn)
10,62.5 µg/mL,CSC1OC(C(NC(=O)c2ccccn2)C(C)Cl)C(O)C(O)C1O (stereo not drawn)
11,3.9 µg/mL,CSC1OC(C(NC(=O)[C@@H]2CCCCN2C)C(C)Cl)C(O)C(O)C1O (stereo partly drawn)
12,3.9 µg/mL,CSC1OC(C(NC(=O)[C@@H]2CCCCN2)C(C)Cl)C(O)C(O)C1O (stereo partly drawn)
13,> 25 µg/mL,CSC1OC(C(NC(=O)[C@H]2C[C@@H](C(C)(C)C)CCN2)C(C)Cl)C(O)C(O)C1O (stereo partly drawn)
14,> 80 µg/mL,CSC1OC(C(NC(=O)[C@H]2CCCNC2)C(C)Cl)C(O)C(O)C1O (stereo partly drawn)
15,12.5 µg/mL,CSC1OC(C(NC(=O)[C@H]2NCCCC2C)C(C)Cl)C(O)C(O)C1O (stereo partly drawn)
16,1.56 µg/mL,CSC1OC(C(NC(=O)[C@@H]2CCCCCN2)C(C)Cl)C(O)C(O)C1O (stereo partly drawn)
17,31.2 µg/mL,CCCC[C@H]1CCN[C@@H](C(=O)NC(C(C)Cl)C2OC(SC)C(O)C(O)C2O)C1 (stereo partly drawn)
18,25 µg/mL,CSC1OC(C(NC(=O)[C@H]2CCCCN2)C(C)Cl)C(O)C(O)C1O (stereo partly drawn)
19,> 100 µg/mL,CSC1OC(C(NC(=O)[C@H]2CCCCCN2)C(C)Cl)C(O)C(O)C1O (stereo partly drawn)
20,> 25 µg/mL,CC[C@H]1CCC[C@@H](C(=O)NC(C(C)Cl)C2OC(SC)C(O)C(O)C2O)N1 (stereo partly drawn)
21,0.06 µg/mL,CCCC[C@@H]1CCN[C@H](C(=O)NC(C(C)Cl)C2OC(SC)C(O)C(O)C2O)C1 (stereo partly drawn)
22,0.2 µg/mL,CC[C@@H]1CCN(C)[C@H](C(=O)NC(C(C)Cl)C2OC(SC)C(O)C(O)C2O)C1 (stereo partly drawn)
23,> 100 µg/mL,CC[C@H]1CCN(C)[C@@H](C(=O)NC(C(C)Cl)C2OC(SC)C(O)C(O)C2O)C1 (stereo partly drawn)
24,0.3 µg/mL,CCCCCCCC[C@@H]1CCN[C@H](C(=O)NC(C(C)Cl)C2OC(SC)C(O)C(O)C2O)C1 (stereo partly drawn)
25,> 25 µg/mL,CCc1cccc(C(=O)NC(C(C)Cl)C2OC(SC)C(O)C(O)C2O)n1 (stereo not drawn)
26,2 µg/mL,CSC1OC(C(NC(=O)[C@@H]2C[C@H](C(C)(C)C)CCN2)C(C)Cl)C(O)C(O)C1O (stereo partly drawn)
27,25 µg/mL,CSC1OC(C(NC(=O)[C@@H]2NCCC[C@@H]2C)C(C)Cl)C(O)C(O)C1O (stereo partly drawn)
